Measured values from different studies.
Target: Ephrin type-B receptor 1 (EPHB1, Homo sapiens, UniProt P54762)
Sequence (P54762 18-984, as in one of the studies): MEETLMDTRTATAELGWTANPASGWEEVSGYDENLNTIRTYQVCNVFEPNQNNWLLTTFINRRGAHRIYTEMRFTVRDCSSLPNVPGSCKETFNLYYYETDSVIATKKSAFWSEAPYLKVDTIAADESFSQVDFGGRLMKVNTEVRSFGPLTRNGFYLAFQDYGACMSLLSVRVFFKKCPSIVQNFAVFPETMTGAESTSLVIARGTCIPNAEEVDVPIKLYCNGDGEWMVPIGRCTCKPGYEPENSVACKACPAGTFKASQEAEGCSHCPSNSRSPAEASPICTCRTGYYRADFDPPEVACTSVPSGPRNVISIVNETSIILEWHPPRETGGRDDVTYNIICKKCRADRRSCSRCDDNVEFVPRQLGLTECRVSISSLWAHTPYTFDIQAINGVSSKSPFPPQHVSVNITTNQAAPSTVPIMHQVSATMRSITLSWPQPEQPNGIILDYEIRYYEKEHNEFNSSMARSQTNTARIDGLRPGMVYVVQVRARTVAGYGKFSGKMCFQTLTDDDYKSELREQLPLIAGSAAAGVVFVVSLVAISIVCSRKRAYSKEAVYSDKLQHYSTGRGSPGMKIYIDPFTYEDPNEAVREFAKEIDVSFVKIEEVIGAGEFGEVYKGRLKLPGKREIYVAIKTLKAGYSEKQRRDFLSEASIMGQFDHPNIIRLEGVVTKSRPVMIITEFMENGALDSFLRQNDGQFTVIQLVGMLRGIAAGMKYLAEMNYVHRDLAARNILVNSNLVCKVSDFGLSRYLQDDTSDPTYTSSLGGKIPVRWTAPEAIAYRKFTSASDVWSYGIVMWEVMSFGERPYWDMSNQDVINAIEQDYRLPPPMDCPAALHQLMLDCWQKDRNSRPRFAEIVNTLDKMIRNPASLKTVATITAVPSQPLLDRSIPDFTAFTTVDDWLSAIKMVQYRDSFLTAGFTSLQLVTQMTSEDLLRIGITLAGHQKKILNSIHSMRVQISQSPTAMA

| SMILES | read-out | mode | technique | tested at | measurement | value |
| --- | --- | --- | --- | --- | --- | --- |
| COc1cc(Nc2ncc(F)c(Nc3ccc4c(n3)NC(=O)C(C)(C)O4)n2)cc(OC)c1OC | binding |  | competition with immobilised ligand | 10 µM | inhibition | 96% |
| Cn1cc(-c2cccc(N3CCc4c(sc5c4CC(C)(C)C5)C3=O)c2CO)cc(Nc2ccncn2)c1=O | enzyme activity | inhibitor |  | 1 µM | inhibition | 4% |
| Cn1cncc1[C@](O)(COc1ccc(C#N)cc1-c1ccc(OC(F)(F)F)cc1)c1ccc(C#N)cc1 | cell-free assay |  | competition with immobilised ligand | 1 µM | remaining binding | 98% |
| Nc1ncc(-c2nc(N3CCOCC3)nc(N3CCOCC3)n2)c(C(F)F)n1 | cell-free assay |  | competition with immobilised ligand | 10 µM | remaining binding | 98% |
| Cn1cc(-c2cc(F)cc(N3CCn4c(cc5c4CCCC5)C3=O)c2CO)cc(Nc2ccc(N3CCN(C4COC4)CC3)cn2)c1=O | enzyme activity | inhibitor |  | 0.1 µM | inhibition | 6% |
| N#CC1(c2ccccn2)CCN(Cc2cc(C(=O)O)c(=O)n3ccccc23)CC1 | cell-free assay |  | competition with immobilised ligand | 1 µM | remaining binding | 100% |
| C#Cc1n[nH]c2c(-c3cn([C@@H](C)c4ccccc4)c(=O)[nH]c3=O)cc(F)cc12 | enzyme activity | inhibitor |  | 0.1 µM | inhibition | 1.9% |
| CC(C)(C)c1cc(C=C(C#N)C#N)cc(Br)c1O | enzyme activity | inhibitor |  | 0.5 µM | remaining activity | 114% |
| COc1ncccc1-c1cnn2ccc(N3CCN(C(=O)OC(C)C)CC3)nc12 | binding |  | competition with immobilised ligand | 1 µM | remaining binding | 100% |
| Cc1nn(C)cc1-c1nc2c(N3CCN(Cc4ccc(Cl)cc4)CC3)c(Cl)cnc2[nH]1 | binding |  | competition with immobilised ligand | 1 µM | remaining binding | 100% |
| O=c1[nH]c2ccccc2n1C1CCN(Cc2ccc(-c3[nH]c4cc5ncnc5cc4nc3-c3ccccc3)cc2)CC1 | cell-free assay |  |  | 0.5 µM | remaining signal | 104% |
| C#Cc1n[nH]c2c(-c3cn(C(C)c4ccccn4)c(=O)[nH]c3=O)cc(F)cc12 (stereo not drawn) | enzyme activity | inhibitor |  | 1 µM | inhibition | 4.9% |
